How the values were obtained:
Huh 5.15 replicon cells = assay: MTT assay of cellular viability and proliferation; assay type: cell-based, human
Outline: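 Replicon cells were seeded semi-confluent, attached overnight, then given compound at 10 or 20 μM or vehicle, in triplicate or quadruplicate. MTT was added at 24 and 48 h and absorbance read at 570 nm. Blanks containing vehicle plus compound were subtracted, and viable cells were expressed relative to vehicle controls.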

NS3 protease [1] = conditions: compared with bilirubin; cited from earlier work
[2] = biological target: NS3-4A protease T54A mutant (Hepatitis C virus genotype 1b, UniProt P26663, T1080A); assay: Mutant recombinant NS3-4A protease fluorometric assay, T54A; assay type: biochemical, HCV; conditions: T54A vs WT
Outline: (§1)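 Recombinant wild-type and mutant NS3-4A proteases were run side by side in a SensoLyte FRET assay across a range of compound concentrations. Excitation/emission of 591/622, 490/520 or 340/490 nm was chosen empirically for each compound, and parallel compound-only wells corrected for autofluorescence. Compound came from DMSO stock diluted into assay buffer, with vehicle controls.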

[3] = biological target: NS3-4A protease V36M mutant (Hepatitis C virus genotype 1b, UniProt P26663, V1062M); assay: Mutant recombinant NS3-4A protease fluorometric assay, V36M; assay type: biochemical, HCV; conditions: V36M vs WT
Outline: as §1

[4] = tested on: HCV proteins NS3-4A and core; assay: Western blot for HCV proteins in infected Huh 7.5 cells and Huh 5.15NS replicons; assay type: cell-based; conditions: MPP 10 µM; J6/JFH infected Huh 7.5 cells 48 hrs, Huh 5.15NS replicons 24 hrs
Outline: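 Cells in log phase were treated with compound, then lysed. HCV proteins were detected by Western blot with anti-NS3-4A antibodies and enhanced chemiluminescence.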

[5] = biological target: HCV NS3-4A protease genotype 1B (Hepatitis C virus genotype 1b, UniProt P26663); assay: Recombinant NS3-4A protease FRET assay; assay type: biochemical; conditions: compared with biliverdin
[6] = biological target: NS3-4A protease A156T mutant (Hepatitis C virus genotype 1b, UniProt P26663, A1182T); assay: Mutant recombinant NS3-4A protease fluorometric assay, A156T; assay type: biochemical, HCV; conditions: A156T vs WT
Outline: as §1

NS3 protease [7] = conditions: less effective for genotype 3; cited from earlier work
[8] = tested on: HCV replicon (Huh 5.15NS, sub-genomic HCV RNA genotype 1b); assay: HCV RNA replication in replicon cells, real-time RT-PCR; assay type: cell-based; conditions: Hepatitis C virus, GETYPE1B, read-out: inhibition in replicon assays
Outline: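 Huh 5.15NS cells carrying subgenomic genotype 1b HCV RNA were seeded, left to attach overnight and treated in log phase for 48 h with compound (DMSO stock diluted into medium) or vehicle. Total RNA was extracted with Trizol and DNase-treated, then HCV RNA was measured by SYBR green real-time RT-PCR using ΔCT against GAPDH. EC50 came from sigmoidal regression, with 3–5 determinations per point and a known NS3-4A inhibitor as positive control.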

## C=CC1=C(C)c2cc3[n-]c(cc4[n-]c(cc5nc(cc1n2)C(C)=C5C=C)c(C)c4CCC(=O)O)c(CCC(=O)O)c3C.[Fe+2] [FePP, Iron protoporphyrin]
Huh 5.15 replicon cells; 10 or 20 μM, by 48 hrs
  reduction of viable cells: 12–19%

## C=CC1=C(C)/C(=C/C2=NC(=C\c3[nH]c(/C=C4\NC(=O)C(C)=C4C=C)c(C)c3CCC(=O)O)/C(CCC(=O)O)=C2C)NC1=O [BV, biliverdin]
NS3 protease [1]
  IC50 for NS3 protease, fold less than BR: 30 fold

## C=CC1=C(C)C2=Cc3c(C=C)c(C)c4[n]3[Zn][n]3c(c(C)c(CCC(=O)O)c3=CC3=NC(=C4)C(C)=C3CCC(=O)O)=CC1=N2 [ZnPP, Zn protoporphyrin]
[2]
  inhibition of mutant protease compared to wild-type enzyme: same fidelity as the wild-type enzyme
[3]
  inhibition of mutant protease compared to wild-type enzyme: same fidelity as the wild-type enzyme
Huh 5.15 replicon cells; 10 or 20 μM, 24 and 48 hrs intervals
  reduction of the amount of viable cells: 40–50%
[4]
  expression of HCV proteins NS3-4A and core (Western blot): decreased expression
[5]
  Ki, fold stronger than biliverdin: 10–20 fold
[6]
  inhibition of mutant protease compared to wild-type enzyme: same fidelity as the wild-type enzyme

## C=C[C@@H]1C[C@]1(NC(=O)[C@@H]1C[C@@H]2CN1C(=O)[C@H](C(C)(C)C)NC(=O)O[C@@H]1C[C@H]1CCCCCc1nc3ccc(OC)cc3nc1O2)C(=O)NS(=O)(=O)C1CC1 [grazoprevir]
NS3 protease [7]
  difference in Ki, genotype 3 as compared to genotype 1: 90 fold

## CC(C)(C)OC(=O)N[C@H]1CCCCC/C=C\[C@@H]2C[C@@]2(C(=O)NS(=O)(=O)C2CC2)NC(=O)[C@@H]2C[C@@H](OC(=O)N3Cc4cccc(F)c4C3)CN2C1=O [Danoprevir, reference compound]
Huh 5.15 replicon cells; 24 or 48 hrs, concentrations equivalent or in excess of EC50
  effects on viable cells: little if any effects
[8]
  inhibition at 0.01 µM: 80 to 90%

— article PMC7048954 (Drug Design, Development and Therapy, 2020)
